Bioassay records (PubChem BioAssay)
STAT3 activator = IL-6 driven STAT3 reporter potentiators, primary screen, U3A cells, luciferase, luminescence, MLSCN library; IL-6 STAT3-luciferase reporter; 100% = signal with IL-6 EC80 alone; activation (% of control), % at 5.6 µM; actives 0.91% (n = 190,000);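 active means activation above the screen-wide mean of compound activation plus 3 SD, cut at about 130% in these data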;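 further: 0% = background luminescence of wells with medium and substrate only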
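Test system: human U3A cells carrying STAT3-luciferase construct; control set: IL-6-only wells as 100% reference; timing: compound pre-incubation 1 h before IL-6, then 6 h stimulation at 37 °C; also added: IL-6 stimulus at 33 ng/mL final; evaluation: % activation versus median of IL-6-stimulated wells; detection: reporter luminescence signal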
thrombin 1536 = human alpha-thrombin inhibitors, primary screen, counter-screen for coagulation protease inhibitor project, biochemical, 1536-well, fluorogenic AMC substrate | AID 1046, 2008 | inhibition, % at 5 µM | actives 0.26% (n = 220,000) | Boc-VPR-AMC fluorogenic substrate cleavage | Prothrombin (Homo sapiens), P00734;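 active means inhibition at or above 40%; inactive means inhibition below 40%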;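 further: 0% = enzyme with no compound and 100% = wells without enzyme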
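Material: human alpha-thrombin enzyme / Medium: pH 7.5 Tris (50 mM) with NaCl 150 mM, Tween 20 0.05% / Compound: single-point dosing at 5 µM, 0.2% DMSO / Incubation: enzyme reaction carried out at room temperature / Detection: AMC fluorescence, 355/460 nm / Read-out basis: percent inhibition scaled between no-compound controls and no-enzyme blanks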
FXIIa inh = human FXIIa protease inhibitors, primary screen, biochemical, 1536-well. inhibition, % at 5 µM. Coagulation factor XII (Homo sapiens), P00748. actives 0.3% (n = 220,000). purified FXIIa, Boc-QGR-AMC fluorogenic substrate, 2 h; in the data active means inhibition above about 40%;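 further: 0% = enzyme with no compound and 100% = blank without enzyme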
AHR act = AHR activators, primary screen, cell-based, luminescence, luciferase reporter, human | AHR-responsive luciferase reporter cells | Aryl hydrocarbon receptor (Homo sapiens), P35869 | activation, % at 5 µM | actives 2.5% (n = 320,000) | AID 2796, 2010; in the data active means activation above about 47%;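 further: 0% = vehicle wells and 100% = reference agonist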
FXIa inh 1536 = human FXIa protease inhibitors, primary screen, biochemical, 1536-well. inhibition, % at 5 µM. Coagulation factor XI (Homo sapiens), P03951. actives 0.14% (n = 220,000). purified FXIa, Boc-Glu-Ala-Arg-AMC fluorogenic substrate;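 active means inhibition of at least 40%; inactive means inhibition below 40%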;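 further: fluorescence of freed AMC excited at 355 nm; 0% = enzyme without compound and 100% = no enzyme blank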
Target sequence (P03951 19-387 limits assumed): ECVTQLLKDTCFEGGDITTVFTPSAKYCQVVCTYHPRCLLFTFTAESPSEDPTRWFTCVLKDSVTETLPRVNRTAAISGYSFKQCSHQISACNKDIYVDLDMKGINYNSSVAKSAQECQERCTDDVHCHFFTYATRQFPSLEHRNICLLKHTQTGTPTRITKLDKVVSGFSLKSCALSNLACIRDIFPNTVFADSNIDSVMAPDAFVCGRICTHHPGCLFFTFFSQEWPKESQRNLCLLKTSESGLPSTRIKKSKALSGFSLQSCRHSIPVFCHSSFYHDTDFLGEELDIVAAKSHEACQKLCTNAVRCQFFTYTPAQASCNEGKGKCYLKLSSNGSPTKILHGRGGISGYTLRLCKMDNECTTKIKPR
Target sequence (P03951 388-625 limits assumed): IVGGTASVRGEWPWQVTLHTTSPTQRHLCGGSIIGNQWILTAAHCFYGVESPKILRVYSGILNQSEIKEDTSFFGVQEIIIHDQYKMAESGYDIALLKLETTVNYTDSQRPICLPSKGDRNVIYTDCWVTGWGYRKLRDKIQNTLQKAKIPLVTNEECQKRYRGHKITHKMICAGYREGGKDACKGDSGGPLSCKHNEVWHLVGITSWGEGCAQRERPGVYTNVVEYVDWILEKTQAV
KLK5 inh = human KLK5 protease inhibitors, primary screen, biochemical, 1536-well | Kallikrein-5 (Homo sapiens), Q9Y337 | recombinant hK5, fluorogenic AMC substrate cleavage | inhibition, % at 5 µM | actives 0.59% (n = 210,000);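 active means inhibition of 40% or more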;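 further: 0% = enzyme controls without compound and 100% = no-enzyme blanks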
AHR act confirm = AHR activators, confirmation, cell-based, luminescence, luciferase reporter, human; shares compounds with AHR act; human cells, AHR-responsive luciferase reporter; activation, % at 9 µM; actives 87% (n = 2,300); in the data active means activation above about 49%;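 further: HepG2 hepatoma cells carrying a DRE-driven firefly luciferase reporter; 0% = vehicle wells and 100% = reference agonist wells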
PXR counter = human PXR activators, counter-screen for AHR activator project, cell-based, luciferase luminescence | shares compounds with AHR act | cell-based PXR reporter | activation, % at 11.6 µM | actives 88% (n = 2,300) | AID 434939, 2010; in the data active means activation above about 11%;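 further: human hepatoma DPX-2 cells expressing full-length human PXR; 0% = DMSO and 100% = reference agonist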
Starred values were filed as active, the others as inactive; / = no result given. Only some compounds are listed: those with a hit (about 3.5% of all), similar ones and a draw of the others.

SMILES	STAT3 activator	thrombin 1536	FXIIa inh	AHR act	FXIa inh 1536	KLK5 inh	AHR act confirm	PXR counter
Cc1nc2ccccc2c(N)c1C(=O)/C=C/c1ccccc1	/	/	/	10	/	/	/	/
C[C@@H]1CN([C@H](C)CO)C(=O)Cc2cc(NC(=O)Cn3cnnn3)ccc2O[C@@H]1CN(C)Cc1ccc(Cl)c(Cl)c1	/	/	/	-2	/	/	/	/
CN(C)CCCNc1nc(-c2ccc(Cl)cc2)nc2ccccc12	/	/	/	114*	/	/	77*	26*
Cc1ccccc1OCc1nc2ccccc2c(=O)n1/N=C/c1c[nH]c2ccccc12	111	-5	12	85*	2	-15	35	89*
O=C(Nc1ccccc1)c1cc([N+](=O)[O-])ccc1Cl	/	2	6	88*	2	3	95*	14*
CC(=O)N1CCC(C(=O)OCc2ccccc2F)(c2ccccc2)CC1	/	/	/	3	/	/	/	/
O=C(/C=C\Nc1ccccc1Br)c1ccc2c(c1)OCO2	27	0	1	1	-1	-10	/	/
Cc1ccc(Nc2n[nH]c(C)c2[N+](=O)[O-])c(C)c1	107	-6	7	132*	-5	-14	127*	15*
O=C(Nc1ccccc1N1CCOCC1)c1cc2ccccc2o1	/	/	/	10	/	/	/	/
C=CCOc1ccccc1CN(C(=O)CCl)c1ccc2c(c1)OCO2	/	/	/	43	/	/	/	/
COc1ccc2nc(NC(=O)C3=NN(c4ccccc4)C(=O)CC3)sc2c1	96	-5	9	21	10	0	/	/
Cc1sc(N/N=C/c2ccco2)nc1-c1ccccc1	93	-1	-4	170*	0	-3	80*	31*
CN1C(=O)c2cccc(NC(=O)Cc3ccccc3)c2C1=O	90	-1	15	156*	4	-7	51*	14*
CCOc1ccccc1NC(=O)c1ccoc1C	91	-7	7	81*	-1	-1	89*	13*
Nc1ccc(Br)c2c1C(=O)c1ccccc1C2=O	86	3	11	95*	4	1	58*	16*
Cn1c(-c2ccc3ccccc3n2)nc2cnccc21	110	-1	6	89*	-2	-14	119*	23*
CC1CCN(c2nc(-c3cccnc3)nc3scc(-c4ccccc4)c23)CC1	96	-3	7	15	7	-28	/	/
COc1cc(OC)cc(-n2nc(C(=O)NCCCN3CCOCC3)c3ccccc3c2=O)c1	102	-1	8	6	5	14	/	/
Cc1cn2c(N)c(/C=C3\C=Nc4ccccc43)c(=O)nc2s1	/	-7	-1	111*	4	1	116*	20*
COc1ccccc1/C=N/NC(=O)CC(=O)NCc1cccnc1	102	-4	13	12	3	-8	/	/
COCCCn1c(SCC(=O)N2CCc3ccccc32)nnc1-c1ccco1	101	6	19	4	11	-3	/	/
CN(C)S(=O)(=O)c1cccc(NC(=O)c2cc(=O)[nH]c3ccccc23)c1	106	-1	7	2	1	-2	/	/
COCc1cc(=O)[nH]c(Nc2nc3ccccc3o2)n1	93	2	11	130*	12	-16	74*	19*
O=C(Nc1nc2ccc(F)cc2s1)c1cccs1	87	0	-3	99*	2	-6	136*	9
Cc1cc(C(F)(F)F)n2ncc(-c3ccc(F)cc3)c2n1	95	-10	-15	88*	-4	-12	120*	23*
SMILES	STAT3 activator	thrombin 1536	FXIIa inh	AHR act	FXIa inh 1536	KLK5 inh	AHR act confirm	PXR counter
C/C(=N\NC(=O)c1ccccc1-n1cccc1)C1CC1	101	-4	1	98*	2	-1	4	9
COc1ccc(-c2[nH]c(-c3ccc(C)cc3)nc2SCC(=O)NC2CCCC2)cc1	90	0	15	104*	24	-1	88*	86*
Cc1nc(N2CCN(c3ccccc3)CC2)nc2c1C(=O)CC(C)C2 (stereo unspecified)	82	-7	-9	92*	-6	0	62*	13*
O=C(Nc1cccc(Cl)c1)Nc1ccnc(-c2cccnc2)n1	57	-3	8	148*	-5	-2	129*	12*
CC(=O)N1CCN(S(=O)(=O)c2ccccc2)C1c1ccccc1 (stereo unspecified)	107	3	18	102*	3	0	9	63*
COc1ccc(C)cc1NC(=O)C(OC(=O)CNC(=O)c1ccc(Oc2ccccc2)cc1)c1ccccc1 (stereo unspecified)	88	-3	5	95*	5	-20	71*	20*
CCOC(=O)CC1(NC(=O)C2CCC(=O)N(Cc3ccccc3F)C2)CCCCC1 (stereo unspecified)	/	/	/	6	/	/	/	/
CC(SCC(=O)Nc1ccccc1Br)c1nc2ccccc2c(=O)[nH]1 (stereo unspecified)	/	/	/	1	/	/	/	/
CN(C(=S)NC(=O)C1CC1)c1ccc(O)cc1	/	/	/	3	/	/	/	/
CC(C)c1ccc(NC(=O)N2CCc3ccccc3C2)cc1	114	-2	1	114*	-1	-9	96*	93*
COc1ccc(-c2[nH]c(-c3ccc(C)cc3)nc2SCC(=O)NCc2ccco2)cc1OC	99	-1	8	121*	1	2	85*	12*
CC(=O)Nc1cccc(NC(=O)c2cccc3cccnc23)c1	/	/	/	124*	/	/	101*	56*
CCCCn1c(N)c(N(CCOC)C(=O)COc2ccc(Cl)cc2)c(=O)[nH]c1=O	106	-4	14	-1	1	0	/	/
N#Cc1ccc(S(=O)(=O)N2CCN(C(=O)[C@@H]3CCCN3C(=O)c3cccs3)CC2)cc1	/	/	/	0	/	/	/	/
COc1ccc2c(c1OC)C(=O)N(c1nccs1)C2	124	0	19	82*	3	-14	148*	17*
NC(=O)NC(CC(=O)N1CCc2ccccc2C1)c1ccc(Cl)cc1 (stereo unspecified)	/	/	/	4	/	/	/	/
Cn1c(=O)c([N+](=O)[O-])c(NCCc2ccccc2)c2ccccc21	92	-6	4	81*	-7	1	89*	49*
CCN1CC(CN(C)Cc2nc(-c3ccc(C(F)(F)F)cc3)oc2C)CC1=O (stereo unspecified)	104	-8	5	116*	2	/	99*	64*
Nc1ccccc1-c1n[nH]c(=S)s1	103	-13	-2	/	-5	-8	/	/
